In ChEMBL document CHEMBL1144731, “Structure-dependent inhibition of bladder and pancreatic cancer cell growth by 2-substituted glycyrrhetinic and ursolic acid derivatives” (Bioorg Med Chem Lett, 2008):

Experiments:
Format in all cases: functional, cell-based
[1] = Cytotoxicity against human KU7 cells
Method in brief: (§1)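 Cells seeded at 3×10^4 per well in DMEM:Ham's F-12 with 2.5% charcoal-stripped FBS and allowed 24 h to attach. Then exposed to DMSO vehicle or compound, with medium and compound renewed every 48 h. Cell number counted at set times on a Coulter particle counter. Triplicate runs; IC50 obtained by linear regression.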

[2] = Cytotoxicity against human Panc28 cells; method in brief: as §1
PANC-1 = assay: Cytotoxicity against human Panc1 cells; method in brief: as §1
[3] = Cytotoxicity against human 253JBV cells; method in brief: as §1

SMILES	IC50 [1] [µM]	IC50 [2] [µM]	IC50 (PANC-1) [µM]	IC50 [3] [µM]
COC(=O)[C@@]1(C)CC[C@]2(C)CC[C@]3(C)[C@H](C(=O)C=C4[C@@]5(C)C=C(I)C(=O)C(C)(C)[C@@H]5CC[C@]43C)[C@@H]2C1	2.61	3.66	4.45	3.62
COC(=O)[C@]12CC[C@@H](C)[C@H](C)[C@H]1C1=CC[C@@H]3[C@@]4(C)CC[C@H](O)C(C)(C)[C@@H]4CC[C@@]3(C)[C@]1(C)CC2 [METHYL URSOLATE]	8.95	10.6	11.8	6.13
COC(=O)[C@@]1(C)CC[C@]2(C)CC[C@]3(C)C(=CC(=O)[C@@H]4[C@@]5(C)C=C(C#N)C(=O)C(C)(C)[C@@H]5CC[C@]43C)[C@@H]2C1	1.59	1.8	1.22	0.25
COC(=O)[C@]12CC[C@@H](C)[C@H](C)[C@H]1C1=CC[C@@H]3[C@@]4(C)C=C(C#N)C(=O)C(C)(C)[C@@H]4CC[C@@]3(C)[C@]1(C)CC2	0.3	0.97	0.53	0.17
COC(=O)[C@@]1(C)CC[C@]2(C)CC[C@]3(C)C(=CC(=O)[C@@H]4[C@@]5(C)C=C(C(F)(F)F)C(=O)C(C)(C)[C@@H]5CC[C@]43C)[C@@H]2C1	0.38	1.14	0.82	0.67
COC(=O)[C@@]1(C)CC[C@]2(C)CC[C@]3(C)C(=CC(=O)[C@@H]4[C@@]5(C)C=C(I)C(=O)C(C)(C)[C@@H]5CC[C@]43C)[C@@H]2C1	3.04	12.8	4.08	2.67
COC(=O)[C@]12CC[C@@H](C)[C@H](C)[C@H]1C1=CC[C@@H]3[C@@]4(C)C=C(C(F)(F)F)C(=O)C(C)(C)[C@@H]4CC[C@@]3(C)[C@]1(C)CC2	0.47	1.13	0.65	0.17
COC(=O)[C@@]1(C)CC[C@]2(C)CC[C@]3(C)[C@H](C(=O)C=C4[C@@]5(C)C=C(C(F)(F)F)C(=O)C(C)(C)[C@@H]5CC[C@]43C)[C@@H]2C1	1.37	1.13	0.68	0.36
CC1(C)C(=O)C(C#N)=C[C@]2(C)[C@H]3C(=O)C=C4[C@@H]5C[C@@](C)(C(=O)O)CC[C@]5(C)CC[C@@]4(C)[C@]3(C)CC[C@@H]12	5.88	7.32	3.81	6.1
COC(=O)[C@@]1(C)CC[C@]2(C)CC[C@]3(C)C(=CC(=O)[C@@H]4[C@@]5(C)C=C(S(C)(=O)=O)C(=O)C(C)(C)[C@@H]5CC[C@]43C)[C@@H]2C1	3.34	9.75	7.69	12
COC(=O)[C@@]1(C)CC[C@]2(C)CC[C@]3(C)C(=CC(=O)[C@@H]4[C@@]5(C)C=C(P(=O)(OC)OC)C(=O)C(C)(C)[C@@H]5CC[C@]43C)[C@@H]2C1	3.73	8.14	6.11	7.9
COC(=O)[C@]12CC[C@@H](C)[C@H](C)[C@H]1C1=CC[C@@H]3[C@@]4(C)C=C(I)C(=O)C(C)(C)[C@@H]4CC[C@@]3(C)[C@]1(C)CC2	6.02	13.5	6.91	4.9
